We go through one compound from ChEMBL document CHEMBL3763128, “Synthesis and antibacterial evaluation of novel 4″-glycyl linked quinolyl-azithromycins with potent activity against macrolide-resistant pathogens” (2016).

Molecules are shown by their SMILES. Converted amounts (≈) assume the structure as drawn.

What all share (type): functional
Assay [1] deals with Streptococcus pneumoniae. In words: Antibacterial activity against constitutive macrolide-lincosamide-streptogramin B resistant Streptococcus pneumoniae by agar microdilution method. The procedure, abridged:
(§1)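 Agar microdilution per NCCLS guidelines; MIC reported in μg/mL; differences treated as significant only when more than a factor of 2 (one dilution) apart.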

The test system of another assay is Moraxella catarrhalis. Nature of the assay: Antibacterial activity against Moraxella catarrhalis by agar microdilution method. In outline:
(§2)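 MIC by agar microdilution following NCCLS guidelines. Values in μg/mL. Only differences of more than one twofold dilution were treated as significant. Ery-S denotes erythromycin-susceptible strains.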

Assay [2] has as its system Streptococcus pyogenes. Nature of the assay: Antibacterial activity against erythromycin-susceptible Streptococcus pyogenes by agar microdilution method. In outline: as §2
Assay [3] concerns Staphylococcus aureus. In words: Antibacterial activity against erythromycin-susceptible Staphylococcus aureus by agar microdilution method. In outline:
as §2

For assay [4], the system named is Streptococcus pyogenes. In words: Antibacterial activity against inducibly macrolide-lincosamide-streptogramin B resistant Streptococcus pyogenes by agar microdilution method. The procedure, abridged:
as §1

Assay [5] has as its system Staphylococcus aureus. Nature of the assay: Antibacterial activity against constitutive macrolide-lincosamide-streptogramin B resistant Staphylococcus aureus by agar microdilution method. In outline:
as §1

Assay [6] deals with Streptococcus pyogenes. In words: Antibacterial activity against constitutive macrolide-lincosamide-streptogramin B resistant Streptococcus pyogenes by agar microdilution method. The procedure, abridged: as §1
The test system of assay [7] is Streptococcus pneumoniae. In words: Antibacterial activity against efflux mediated macrolide resistant Streptococcus pneumoniae by agar microdilution method. In outline:
as §1

The subject of assay [8] is Streptococcus pyogenes. Nature of the assay: Antibacterial activity against efflux mediated macrolide resistant Streptococcus pyogenes by agar microdilution method. The procedure, abridged:
as §1

Assay [9] concerns Streptococcus pneumoniae. Nature of the assay: Antibacterial activity against erythromycin-susceptible Streptococcus pneumoniae by agar microdilution method. The procedure, abridged: as §2
Assay [10] relates to Staphylococcus aureus. In words: Antibacterial activity against efflux mediated macrolide resistant Staphylococcus aureus by agar microdilution method. In outline:
as §1

The subject of assay [11] is Staphylococcus aureus. In words: Antibacterial activity against inducibly macrolide-lincosamide-streptogramin B resistant Staphylococcus aureus by agar microdilution method. In outline: as §1
For another assay, the system named is Haemophilus influenzae. Nature of the assay: Antibacterial activity against Haemophilus influenzae by agar microdilution method. The procedure, abridged: as §2

As for `CC[C@H]1OC(=O)[C@@H](C)[C@H](O[C@@H]2C[C@](C)(OC)[C@H](OC(=O)CNC(=O)CCNCCOCCOCCNc3cc4c(=O)c(C(=O)O)cn(C5CC5)c4cc3Cl)[C@@H](C)O2)[C@H](C)[C@H](O[C@H]2O[C@@H](C)C[C@@H](N(C)C)[C@@H]2O)[C@@](C)(O)C[C@H](C)CN(C)[C@@H](C)[C@H](O)[C@@]1(C)O` (stereo in doubt), the MIC against Streptococcus pneumoniae [1] is 4 µg/mL (≈ 3.15 µM); against Moraxella catarrhalis it was 1 µg/mL (≈ 0.787 µM); with Streptococcus pyogenes [2], at most 0.125 µg/mL; in the assay on Staphylococcus aureus [3] it was at most 0.125 µg/mL; against Streptococcus pyogenes [4] it was 1 µg/mL (≈ 0.787 µM); in the assay on Staphylococcus aureus [5] it was over 64 µg/mL. Further, the MIC is 8 µg/mL (≈ 6.3 µM) against Streptococcus pyogenes [6]; 1 µg/mL (≈ 0.787 µM) in the assay on Streptococcus pneumoniae [7]; 2 µg/mL (≈ 1.57 µM) in the assay with Streptococcus pyogenes [8]; at most 0.125 µg/mL against Streptococcus pneumoniae [9]; 0.5 µg/mL (≈ 0.394 µM) with Staphylococcus aureus [10]; 4 µg/mL (≈ 3.15 µM) against Staphylococcus aureus [11]. The compound also displayed an MIC against Haemophilus influenzae of 4 µg/mL (≈ 3.15 µM).
